From PubChem
A selection: hits, their analogues and other compounds. The true share with any hit is near 2.5%.
MBD2 inh – inhibitors of MBD2 binding to methylated DNA, primary screen, biochemical, TR-FRET, DNA-binding domain, human; MBD2 binding to methylated oligonucleotide; 0.31% of 370,000 active; inhibition, % at 4.4 µM; Methyl-CpG-binding domain protein 2 (Homo sapiens), Q9UBB5; in the data active = inhibition above about 13%
Target sequence (Q9UBB5 whole entry, looked up, the tested form may be a part): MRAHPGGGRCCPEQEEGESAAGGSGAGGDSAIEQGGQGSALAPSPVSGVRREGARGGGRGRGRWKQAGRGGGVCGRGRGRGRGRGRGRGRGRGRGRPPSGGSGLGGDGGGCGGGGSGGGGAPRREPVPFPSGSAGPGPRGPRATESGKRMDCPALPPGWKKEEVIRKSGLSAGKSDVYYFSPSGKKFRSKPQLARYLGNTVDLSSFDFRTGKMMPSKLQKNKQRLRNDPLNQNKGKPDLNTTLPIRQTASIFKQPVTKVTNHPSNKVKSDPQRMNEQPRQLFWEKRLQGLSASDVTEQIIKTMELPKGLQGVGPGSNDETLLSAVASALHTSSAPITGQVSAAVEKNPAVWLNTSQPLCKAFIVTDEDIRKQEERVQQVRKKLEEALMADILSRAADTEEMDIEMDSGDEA
Pemphigus Ab inh – inhibitors of pemphigus antibody binding to DSG3, primary screen, biochemical, bead-based, flow cytometry, scFv-GFP | Desmoglein-3 (Homo sapiens), P32926 | AID 588358, 2011 | DSG3-coupled beads, scFv-anti-DSG3-GFP binding; hits give low values | binding (percent of control), % at 10 µM | 0.48% of 310,000 active;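 active = binding more than 3 SD below its plate's average and above zero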;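 note: hits lower antibody fragment binding to DSG3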
UHRF1 binding – UHRF1 methylated DNA binding inhibitors, primary screen, counter-screen for MBD2 inhibitor project, biochemical, TR-FRET, human UHRF1, single concentration. inhibition, % at 4.4 µM. AID 687016, 2013. E3 ubiquitin-protein ligase UHRF1 (Homo sapiens), Q96T88. UHRF1 binding to methylated oligo. 0.75% of 370,000 active; in the data active = inhibition above about 21%;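 note: UHRF1 SRA domain binding a hemimethylated CpG hairpin DNA probe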
SUMO1-SIM PPI – modulators of SUMO1 protein-protein interactions, primary screen, biochemical, uHTS; 0.33% of 360,000 active; inhibition, % at 20 µM; SUMO1 binding to a labelled peptide, TR-FRET, 1 h; Small ubiquitin-related modifier 1 (Homo sapiens), P63165; in the data active = inhibition above about 37%
Target sequence (P63165 whole entry, looked up): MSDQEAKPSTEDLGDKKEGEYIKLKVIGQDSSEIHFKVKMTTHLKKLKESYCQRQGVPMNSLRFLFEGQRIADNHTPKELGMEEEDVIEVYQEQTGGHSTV
DNMT1 block – human DNMT1 methyltransferase inhibitors, primary screen, biochemical, molecular beacon, fluorescence, HinP1I cleavage, uHTS; DNA (cytosine-5)-methyltransferase 1 (Homo sapiens), P26358; inhibition (reported as % activation of signal), % at 10 µM; 0.83% of 360,000 active; in the data active = inhibition above about 50%
HCV NS3 hel inh – inhibitors of HCV NS3 helicase, primary screen, biochemical, Cy5 molecular beacon fluorescence | NS3 helicase DNA unwinding | Hepatitis C virus NS3 helicase | 0.56% of 290,000 active | inhibition, % at 10.9 µM;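 active = inhibition above the mean of all tested compounds plus 3 SD, set per campaign, cut at about 35% in these data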
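Control set: DMSO versus 110 µM thioflavine S; Material: NS3 helicase fragment of HCV; Measured by: Cy5 fluorescence at 0 and 60 min, beacon hairpin quenching; Read-out basis: percent inhibition from t60/t0 fluorescence ratio; Times: reaction time 60 min, 25 °C; Repeats: single replicate; Compound dosing: single dose, 10.9 µM nominal final, DMSO 0.8% final.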
DNMT1 confirm – DNMT1 methyltransferase inhibitor retest, confirmation, biochemical, molecular beacon, fluorescence, single concentration; 8% of 2,300 active; inhibition, % at 10 µM; DNMT1 molecular beacon HinP1I cleavage; shares compounds with DNMT1 block;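 active = average inhibition of at least 30% in the single-concentration confirmation test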
Beacon interf – counter-screen for DNMT1 inhibitors: spectral interference; shares compounds with DNMT1 block; DNMT1 molecular beacon spectral interference counterscreen, fluorescence 485/520; activation (fluorescence interference), % at 10 µM; 1% of 2,300 active;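 active = activation of at least 30% at 10 µM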;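 note: DNMT1 catalytic domain with a HinP1I cleavage step and a FAM/dabcyl DNA beacon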
Hits are given with their value.

Results for CCOC(=O)c1c(C)[nH]c(C(=O)OCC(=O)Nc2cc(C)c(Cl)cc2OC)c1C ?
MBD2 inh: inactive; UHRF1 binding: inactive; SUMO1-SIM PPI: inactive; DNMT1 block: 60; HCV NS3 hel inh: inactive; DNMT1 confirm: inactive; Beacon interf: inactive

What do the screens show for `O=C(CCN1C(=O)/C(=C/C=C/c2ccccc2)SC1=S)Nc1cccnc1`?
MBD2 inh: inactive; Pemphigus Ab inh: inactive; UHRF1 binding: inactive; SUMO1-SIM PPI: inactive; DNMT1 block: 62; HCV NS3 hel inh: inactive; DNMT1 confirm: inactive; Beacon interf: inactive

How did O=C(Cc1ccc(Cl)cc1)Nc1ccc(NC(=O)c2ccccc2)cc1 do in these assays?
MBD2 inh: inactive; Pemphigus Ab inh: inactive; UHRF1 binding: inactive; SUMO1-SIM PPI: inactive; DNMT1 block: 56; HCV NS3 hel inh: inactive; DNMT1 confirm: inactive; Beacon interf: inactive

Results for COc1cc(NC(=O)c2noc3c2CCC3)c(OC)cc1Cl ?
MBD2 inh: inactive; Pemphigus Ab inh: inactive; UHRF1 binding: 28; SUMO1-SIM PPI: inactive; DNMT1 block: 101; HCV NS3 hel inh: inactive; DNMT1 confirm: inactive; Beacon interf: inactive

How did O=c1c2ccccc2nc2sc(Nc3cccc(Cl)c3)nn12 do in these assays?
MBD2 inh: inactive; Pemphigus Ab inh: inactive; UHRF1 binding: inactive; SUMO1-SIM PPI: inactive; DNMT1 block: 107; DNMT1 confirm: inactive; Beacon interf: inactive

What do the screens show for `COc1c(N2CCN[C@H](C)C2)c(F)cc2c(=O)c(C(=O)O)cn(C3CC3)c12`?
HCV NS3 hel inh: inactive

What do the screens show for `Cc1ccc(NC(=O)c2ccc(NC(=O)c3ccccc3)cc2)cc1C`?
MBD2 inh: inactive; UHRF1 binding: inactive; SUMO1-SIM PPI: inactive; DNMT1 block: 57; HCV NS3 hel inh: inactive; DNMT1 confirm: inactive; Beacon interf: inactive

How did C=CCOc1ccc(C(c2c(C(=O)O)[nH]c3ccccc23)c2c(C(=O)O)[nH]c3ccccc23)cc1 do in these assays?
MBD2 inh: inactive; Pemphigus Ab inh: inactive; UHRF1 binding: inactive; SUMO1-SIM PPI: inactive; DNMT1 block: 86.2; HCV NS3 hel inh: inactive; DNMT1 confirm: inactive; Beacon interf: inactive

How did O=C(Cc1ccccc1)Nc1cccc(N2CCCC2)c1 do in these assays?
MBD2 inh: inactive; Pemphigus Ab inh: inactive; UHRF1 binding: inactive; SUMO1-SIM PPI: inactive; DNMT1 block: 78; HCV NS3 hel inh: inactive; DNMT1 confirm: inactive; Beacon interf: inactive

How did CN(C)C(=O)NC1C=CS(=O)(=O)C1 (stereo not drawn) do in these assays?
MBD2 inh: inactive; Pemphigus Ab inh: inactive; UHRF1 binding: inactive; SUMO1-SIM PPI: inactive; DNMT1 block: inactive; HCV NS3 hel inh: inactive

How did NCc1cccc(-n2cccn2)c1 do in these assays?
MBD2 inh: inactive; Pemphigus Ab inh: inactive; UHRF1 binding: inactive; SUMO1-SIM PPI: inactive; DNMT1 block: inactive; HCV NS3 hel inh: inactive

Results for CCOc1cccc2cc(-c3cn4cc(C)ccc4n3)c(=O)oc12 ?
MBD2 inh: inactive; UHRF1 binding: inactive; SUMO1-SIM PPI: inactive; DNMT1 block: 70.4; HCV NS3 hel inh: inactive; DNMT1 confirm: inactive; Beacon interf: inactive

How did COc1ccc(-c2c(-c3cc(OC)cc(OC)c3)n(C)c3ccc(-c4ccc(OC)nc4)cc23)cc1 do in these assays?
MBD2 inh: inactive; Pemphigus Ab inh: inactive; UHRF1 binding: inactive; SUMO1-SIM PPI: inactive; DNMT1 block: inactive

Results for Cc1cc(C(=O)Nc2cccnc2)on1 ?
MBD2 inh: inactive; Pemphigus Ab inh: inactive; UHRF1 binding: inactive; SUMO1-SIM PPI: inactive; DNMT1 block: inactive; HCV NS3 hel inh: inactive

Results for O=C(COC(=O)COc1ccccc1F)NCc1ccco1 ?
MBD2 inh: inactive; Pemphigus Ab inh: inactive; UHRF1 binding: inactive; SUMO1-SIM PPI: inactive; DNMT1 block: inactive

How did O=C1c2ccccc2C(=O)c2c1cccc2N(CCO)CCO do in these assays?
MBD2 inh: inactive; Pemphigus Ab inh: inactive; UHRF1 binding: inactive; SUMO1-SIM PPI: inactive; DNMT1 block: inactive; HCV NS3 hel inh: inactive

How did O=C(Nc1ccc(N2CCCC2)cc1)c1cc2ccccc2o1 do in these assays?
MBD2 inh: inactive; Pemphigus Ab inh: inactive; UHRF1 binding: inactive; SUMO1-SIM PPI: inactive; DNMT1 block: 65; HCV NS3 hel inh: inactive; DNMT1 confirm: inactive; Beacon interf: inactive

What do the screens show for `O=S(=O)(c1ccc(NC(=S)N2CCCCC2CO)cc1)N1CCOCC1` (stereo not drawn)?
MBD2 inh: inactive; Pemphigus Ab inh: inactive; UHRF1 binding: inactive; SUMO1-SIM PPI: inactive; DNMT1 block: 60; DNMT1 confirm: inactive; Beacon interf: inactive

Results for Cc1noc(C)c1CCC(=O)N1CCCC(N2CCN(c3ccc(F)cc3)CC2)C1 (stereo not drawn) ?
MBD2 inh: inactive; Pemphigus Ab inh: inactive; UHRF1 binding: inactive; SUMO1-SIM PPI: inactive; DNMT1 block: 86; HCV NS3 hel inh: inactive; DNMT1 confirm: inactive; Beacon interf: inactive

How did COc1ccc(OCC(=O)O/N=C(\N)c2ccc(OC)cc2)cc1 do in these assays?
MBD2 inh: inactive; Pemphigus Ab inh: inactive; UHRF1 binding: inactive; SUMO1-SIM PPI: inactive; DNMT1 block: inactive; HCV NS3 hel inh: inactive

What do the screens show for `O=C1CN(C(=O)N[C@@H](Cc2ccccc2)C(=O)N[C@H](Cc2ccccc2)C(=O)O)c2ccccc2N1`?
MBD2 inh: inactive; Pemphigus Ab inh: inactive; UHRF1 binding: inactive; SUMO1-SIM PPI: inactive; DNMT1 block: inactive; HCV NS3 hel inh: inactive

Results for CCN(c1ccccc1)S(=O)(=O)c1cc(C(=O)OCC(=O)c2c(N)n(C)c(=O)n(C)c2=O)ccc1C ?
MBD2 inh: inactive; Pemphigus Ab inh: inactive; UHRF1 binding: 32.1; SUMO1-SIM PPI: inactive; DNMT1 block: 92.9; DNMT1 confirm: inactive; Beacon interf: inactive

What do the screens show for `COc1ccc(-c2c(-c3cc(OC)cc(OC)c3)n(C)c3ccc(-c4cnc(N)nc4)cc23)cc1`?
MBD2 inh: inactive; Pemphigus Ab inh: inactive; UHRF1 binding: inactive; SUMO1-SIM PPI: inactive; DNMT1 block: 54; DNMT1 confirm: inactive; Beacon interf: inactive
